The values below come from paper PMC7224986 (Journal of medicinal chemistry, 2016).

What is called inhibition is how much of the control response was suppressed.

In one assay the test system is T. gondii parasites. As to the kind of experiment: Invasion inhibition assay of T. gondii into host fibroblast cells. The format is cell-based, Toxoplasma gondii. The essentials:
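Type I RH strain, clone 2F, expressing E. coli β-galactosidase. Compound came from a 10 mM DMSO stock diluted in medium with 1% DMSO, which was also the vehicle control. Parasites were preincubated with compound for 20 min at room temperature. Then 5 × 10^2 parasites/well were added to confluent human foreskin fibroblasts in DMEM/10% FBS, centrifuged ~300g for 5 min, and cultured at 37°C, 5% CO2. EC50 from a variable-slope sigmoidal fit; three experiments, each in triplicate.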

For the next assay, the target named is mammalian actin (Oryctolagus cuniculus, UniProt P68135). The assay is described as follows: Pyrene fluorescence actin polymerization assay. It counts as biochemical. The note with it: for inhibition at 10 µM: read-out: Inhibition of mammalian actin polymerization at 10 μM; for inhibition at 100 µM: read-out: Inhibition of mammalian actin polymerization at 100 μM; for Inhibition of mammalian actin polymerization at 10 μM: 10 μM compound. The essentials:
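Actin was 5% pyrene-labelled, held in Ca buffer G (2 mM Tris pH 8, 0.2 mM ATP). It was converted to the Mg2+ form (final 1 mM EGTA, 0.1 mM MgCl2) for 2 min at room temperature. Actin at 2.5 μM final was preincubated 1 min with compound in DMSO; latrunculin B was the positive control. Polymerisation was started with KCl 50 mM, imidazole 10 mM pH 7, MgCl2 1 mM, EGTA 1 mM. Pyrene fluorescence (ex 365/em 407 nm) was read every 15 s for 90 min, in triplicate.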

With `COc1ccc(CN2C(=O)SC[C@H]2C2(OC)CC(OC(=O)C3CCCC3)CCO2)cc1` (stereo partly drawn) [Compound 11, 2-Methoxy-2-((R)-3-(4-methoxybenzyl)-2-oxothiazolidin-4-yl)tetrahydro-2H-pyran-4-yl cyclopentanecarboxylate], the “activity against T. gondii (in words)” value in the assay with T. gondii parasites was “inactive”.

With `COc1ccc(CN2C(=O)SC[C@H]2C2(OC)CC(OC(=O)c3ccccc3I)CCO2)cc1` (stereo partly shown) [Compound 14, 2-Methoxy-2-(3-(4-methoxybenzyl)-2-oxothiazolidin-4-yl)tetrahydro-2H-pyran-4-yl 2-iodobenzoate], at mammalian actin, the inhibition at 10 µM was less than 10% and the inhibition at 100 µM was less than 10%.

In the case of `COc1ccc(CN2C(=O)SC[C@H]2C2(OC)CC(OC(=O)c3ccccc3-c3cccc4ccccc34)CCO2)cc1` (stereo partly drawn) [Compound 17, 2-Methoxy-2-((R)-3-(4-methoxybenzyl)-2-oxothiazolidin-4-yl)tetrahydro-2H-pyran-4-yl 2-(naphthalen-1-yl)benzoate], at mammalian actin, the inhibition at 10 µM is less than 10% and the inhibition at 100 µM was less than 10%.

In the case of `C/C1=C/C(=O)O[C@@H]2C[C@@H](CC[C@H](C)/C=C\CC1)O[C@@](O)([C@@H]1CSC(=O)N1)C2` [Latrunculin B, latrunculin B, reference compound], the “Inhibition of mammalian actin polymerization at 10 μM” value on mammalian actin (2.5 μM actin, pyrene fluorescence) was 100%; at mammalian actin (2.5 μM actin, pyrene fluorescence, listed as latrunculin B), 100%. In addition, the “Inhibition of mammalian actin polymerization at 100 μM” value on mammalian actin (100 μM compound, 2.5 μM actin, pyrene fluorescence) was determined as 100%.

On to `COc1ccc(CN2C(=O)SC[C@H]2C2(OC)CC(OC(=O)c3ccccc3-c3cccs3)CCO2)cc1` (stereo partly drawn) [Compound 15, 2-Methoxy-2-((R)-3-(4-methoxybenzyl)-2-oxothiazolidin-4-yl)tetrahydro-2H-pyran-4-yl 2-(thiophen-2-yl)benzoate], for which, on mammalian actin, the inhibition at 10 µM was less than 10% and the inhibition at 100 µM was less than 10%.

Take `CCCCC(=O)OC1CCOC(OC)([C@@H]2CSC(=O)N2Cc2ccc(OC)cc2)C1` (stereo partly drawn) [Compound 10, 2-Methoxy-2-((R)-3-(4-methoxybenzyl)-2-oxothiazolidin-4-yl)tetrahydro-2H-pyran-4-yl pentanoate]: the “activity against T. gondii (in words)” value with T. gondii parasites is “inactive”.

For `COc1ccc(CN2C(=O)SC[C@H]2C2(OC)CC(OC(=O)c3ccccc3C3=CCCCC3)CCO2)cc1` (stereo partly drawn) [Compound 16, 2-Methoxy-2-((R)-3-(4-methoxybenzyl)-2-oxothiazolidin-4-yl)tetrahydro-2H-pyran-4-yl 2',3',4',5'-tetrahydro-[1,1'-biphenyl]-2-carboxylate], on mammalian actin, the inhibition at 10 µM is less than 10% and the inhibition at 100 µM was less than 10%.
